The list is not random: actives were taken first. Their share in the collection is about 4.9%.
STAT1 inh: STAT1 signaling inhibition. NIH 3T3 STAT1-luciferase reporter, IFN-gamma, luminescence. inhibition, % at 5.5 µM. 0.35% of 200,000 active. AID 920;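 active = inhibition above a set limit, the mean inhibition across all tested compounds plus 3 SD, cut at about 34% in these data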;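 also: 0% = IFN-gamma with DMSO and 100% = IFN-gamma with 300 µM nifuroxazide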
STAT3 act-1: STAT3 signaling activation. 0.91% of 190,000 active. AID 871. U3A cells, IL-6 STAT3-luciferase reporter, luminescence; 100% = signal with IL-6 EC80 alone. activation (% of control), % at 5.6 µM;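 active = activation above the screen-wide mean of compound activation plus 3 SD, cut at about 130% in these data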;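 also: 0% = background luminescence of wells with medium and substrate only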
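Material: human STAT1-deficient U3A cells with stable STAT3-luciferase reporter / Probe or stimulus: IL-6 stimulus at 33 ng/mL final / Schedule: 1 h compound pre-exposure, 6 h IL-6 stimulation, 37 °C / Technique: luminescence / Read-out basis: percent of IL-6-only median luminescence / Control set: IL-6-only high control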
NF-kB neuron act: NF-kB expression increase, human neuronal cells. fold change at 12.5 µM. 1.6% of 190,000 active. NF-kB reporter expression; stronger effect = higher value; in the data active = fold change above about 3.3
APP 5'UTR act: activates APP 5'UTR luciferase reporter | SH-SY5Y APP 5'UTR luciferase reporter, luminescence; zero percent = DMSO vehicle wells | activation, % at 2 µM | 1% of 190,000 active | AID 1276;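 active = activation above a set limit, based on mean plus 3 SD of controls, cut at about 140% in these data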
STAT1 act-1: STAT1 signaling activation; 2.6% of 200,000 active; activation (% of control), % at 5.5 µM; NIH 3T3 STAT1-luciferase reporter, IFN-gamma, luminescence; 100% = IFN-gamma alone, no compound;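 active = activation above the screen-wide mean activation plus 3 SD, cut at about 130% in these data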;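 also: raw ratio to IFN-gamma control signal so 100% means no change and 0% no light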
STAT3 blocker: reduces IL-6 driven STAT3 reporter signal; U3A cells, IL-6 STAT3-luciferase reporter, luminescence; host cell line lacks STAT1; inhibition, % at 5.5 µM; 0.89% of 190,000 active; AID 862;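 active = inhibition above the mean inhibition across all screened compounds plus 3 SD, cut at about 44% in these data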;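 also: 0% = DMSO only wells and 100% = 100 µM nifuroxazide control wells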
STAT3 act-2: STAT3 activation, confirmation assay. shares compounds with STAT3 act-1. U3A STAT3-luciferase reporter, IL-6 potentiation, luminescence; U3A cells lack STAT1; 100 means same as IL-6 alone. potentiation (% of control), % at 5.7 µM. 64% of 1,200 active;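 active = percent activation of the STAT3 luciferase reporter above a set limit taken from the earlier primary screen, cut at about 130% in these data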;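 also: 0% = background signal of medium plus substrate and 100% = median of IL-6 with DMSO wells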
NFkB act 2: NF-kappaB activation in STAT3 activator counter-screen. shares compounds with STAT3 act-1. human cells, NF-kappaB reporter activation. activation (% of control), % at 5.7 µM. 11% of 1,200 active; in the data active = activation above about 120%;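 also: reporter induced by TNF-alpha stimulation; 100% = median of stimulated DMSO wells and 0% = no signal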
STAT1 act-2: counter-screen for STAT3 activators: STAT1 activation; AID 1318; shares compounds with STAT3 act-1; activation (% of control), % at 5.7 µM; NIH 3T3 STAT1-luciferase reporter, IFN-gamma, luminescence; 13% of 1,200 active;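 active = activation above the solvent-only control well mean plus 3 SD, set per screening run, cut at about 120% in these data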;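 also: 100% = IFN-gamma with DMSO median signal so 100% means no change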
The depositor's hits bear a star; x = not tested or not shown.

SMILES | STAT1 inh | STAT3 act-1 | NF-kB neuron act | APP 5'UTR act | STAT1 act-1 | STAT3 blocker | STAT3 act-2 | NFkB act 2 | STAT1 act-2
COc1ccc(-c2ncncc2-c2csc(C)n2)c(O)c1OC | -1 | 107 | 1 | 0 | 100 | -3 | x | x | x
Cn1c(-[n+]2c(-c3ccccc3)cc(-c3ccccc3)cc2-c2ccccc2)nc2c([N+](=O)[O-])cccc21 | 11 | 151* | 0.74 | 2 | 90 | -53 | 147* | 104 | 98
Cc1ccccc1S(=O)(=O)Nc1nc2ccccc2nc1N1CCc2ccccc2C1 | 0 | 136* | 1.2 | 18 | 100 | -38 | 135* | 119 | 114
CCN(CC)c1ccc(NC(=O)c2cc(Cl)ccc2OC)cc1 | 5 | 162* | 0.8 | -3 | 95 | -62 | 151* | 112 | 99
CCCN(CCC)C(=O)c1cc(-c2ccc3c(c2)OCO3)nc2ccccc12 | -2 | 154* | 0.85 | 0 | 102 | -64 | 138* | 101 | 93
CCOc1ccc(/C=C/[N+](=O)[O-])c2ccccc12 | -5 | 137* | 1.6 | 3 | 105 | -36 | 121 | 118 | 101
Oc1ccccc1-c1cc(-c2cccc(F)c2)n[nH]1 | -10 | 145* | 9.9* | 202* | 109 | -51 | 155* | 140* | 111
CC(=O)N1CCN(c2ccc(NCc3ccc(C)s3)cc2)CC1 | -4 | 95 | 1.1 | x | 104 | 14 | x | x | x
CCCN(CCC)S(=O)(=O)c1ccc(C(=O)NNc2nc(-c3ccccc3)c3cc(Br)ccc3n2)cc1 | 3 | 108 | 0.96 | -15 | 99 | -12 | x | x | x
O=C(c1ccc2ccccc2c1)N1CCN(c2ccc([N+](=O)[O-])c(N3CCOCC3)c2)CC1 | 3 | 92 | 0.75 | -11 | 97 | 11 | x | x | x
O=C(Nc1cc(-c2nc3ccccc3s2)ccc1Cl)c1ccc2c(c1)OCO2 | -5 | 138* | 1.7 | 28 | 105 | -36 | 137* | 120 | 127*
Oc1ccc(N2CCN(c3ncnc4sc(-c5ccccc5)cc34)CC2)cc1 | -7 | 159* | 1.7 | 16 | 107 | -72 | 122 | 92 | 97
COc1cc2c(cc1NC(=O)C(C)OC(=O)c1ccc(S(=O)(=O)Nc3ccccc3Cl)cc1)oc1ccccc12 (stereo not drawn) | -4 | 141* | x | 35 | 102 | -41 | 128 | 106 | 104
O=c1[nH]c2cc3ccccc3cc2nc1C(F)(F)F | -10 | 83 | 1.2 | 13 | 109 | 23 | x | x | x
Cc1cccc2c1NC(=O)/C2=C\C(=O)c1cccs1 | 3 | 147* | 1.3 | -20 | 98 | -47 | 136* | 107 | 92
O=C(O)c1cccc(NC(=S)N/N=C/c2ccccc2OCc2ccc(Br)cc2)c1 | -11 | 94 | 1.6 | -6 | 109 | 9 | x | x | x
O=C(Nc1ccc(N2CCCCC2)c(C(=O)O)c1)c1ccco1 | 3 | 102 | 1 | 7 | 98 | 2 | x | x | x
O=C1Nc2ccc(Br)cc2C12NNc1ccccc1O2 (stereo not drawn) | 0 | 141* | 1.2 | -11 | 100 | -47 | 122 | 98 | 96
COC(=O)c1ccccc1NC(=S)N(Cc1ccc2c(c1)OCO2)Cc1cc2cc(OC)ccc2[nH]c1=O | -1 | 100 | 0.35 | 2 | 101 | -1 | x | x | x
CC(=O)NCCC(=O)N1CCc2c([nH]c3ccccc23)C1c1cccc(Cl)c1 (stereo not drawn) | -6 | 150* | 0.84 | 2 | 103 | -55 | 143* | 101 | 91
COC(=O)/C(C#N)=C/c1c[nH]c2ccccc12 | -22 | 147* | 1.7 | 26 | 120 | -35 | 193* | 129* | 160*
O=C1NC(=O)C(Nc2cccc3ccccc23)S1 (stereo not drawn) | 6 | 141* | 1.1 | 5 | 92 | -46 | 129 | 103 | 94
Oc1ccc(Br)cc1/C=N/N1CCN(Cc2ccccc2)CC1 | -6 | 102 | 2.9 | -4 | 105 | -3 | x | x | x
NC(=O)COC(=O)c1ccc(-c2ccccc2)cc1 | 0 | 100 | 1.1 | 16 | 99 | 2 | x | x | x
Cc1c(Cl)cn2c(=O)cc(CN3CCN(c4ccc(F)cc4)CC3)nc2c1Cl | -2 | 96 | 1.2 | -12 | 101 | 9 | x | x | x
SMILES | STAT1 inh | STAT3 act-1 | NF-kB neuron act | APP 5'UTR act | STAT1 act-1 | STAT3 blocker | STAT3 act-2 | NFkB act 2 | STAT1 act-2
Cc1nn(-c2ccccc2)c(Cl)c1CN(C(=O)CCl)c1cccc2ccccc12 | 6 | 105 | 0.17 | -5 | 95 | -8 | x | x | x
Cc1noc(C)c1CSCc1ccc(Cl)cc1 | -3 | 94 | 1.4 | 18 | 101 | 12 | x | x | x
CC1=[N+](C)c2c(ccc3cccnc23)C1(C)C | 30 | 67 | 0.6 | -20 | 71 | 42 | x | x | x
CCC(C(=O)Nc1ccccc1OC)n1c(C(=O)OC)cc2ccsc21 (stereo not drawn) | 14 | 142* | 0.78 | 7 | 87 | -45 | 148* | 104 | 87
c1ccc2cc(-c3cc4ccccn4c3)ccc2c1 | -21 | 177* | 1.2 | 7 | 120 | -81 | 94 | 102 | 103
Cc1noc(/C=C/N(C)C)c1S(=O)(=O)N1CCc2ccccc21 | 6 | 151* | 0.94 | 0 | 94 | -56 | 139* | 103 | 97
N#CC(C#N)=Cc1cccn1-c1ccc(S(N)(=O)=O)cc1 | 16 | 97 | 1.4 | -1 | 85 | 9 | x | x | x
Cn1c(=O)c(-c2cc(Br)ccc2N)nc2ccccc21 | 14 | 164* | 0.71 | 66 | 87 | -64 | 155* | 115 | 93
COc1ccccc1NC(=S)NC(NC(=O)CC(C)C)C(Cl)(Cl)Cl (stereo not drawn) | 1 | 97 | 0.95 | -16 | 97 | 8 | x | x | x
O=C(NS(=O)(=O)Oc1ccc(Cl)cc1)OC[C@@H]1CCCN2CCCC[C@H]12 | 3 | 90 | 0.93 | -10 | 97 | 15 | x | x | x
NC(=O)C1CNc2ccccc2O1 (stereo not drawn) | -3 | 156* | 1.1 | 3 | 102 | -67 | 148* | 105 | 100
CC(C)(C)OC(=O)N/N=C/c1c[nH]c2ccccc12 | -19 | 139* | 1.2 | 14 | 118 | -50 | 126 | 119 | 120

Compound activity as filed in PubChem BioAssay.
